Assay results taken from ChEMBL document CHEMBL4033790, “Design and Synthesis of Novel Deuterated Ligands Functionally Selective for the γ-Aminobutyric Acid Type A Receptor (GABAAR) α6 Subtype with Improved Metabolic Stability and Enhanced Bioavailability” (J Med Chem, 2018).
Values after ≈ are worked out from the molar mass of the structure shown. Active and inactive are the calls of the source. The calls are words filed in the database; no cut-off is given here.

Tests used:
[1] = system: HEK-293T; test: Cytotoxicity against HEK293T cells assessed as reduction in cell viability up to 400 uM after 48 hrs by CellTiter-Glo assay; type: cell-based; details: human
In short: (§1)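 HEK293T and HepG2 cells grown in high-glucose DMEM with non-essential amino acids, 10 mM HEPES, penicillin/streptomycin and 10% heat-inactivated FBS. Cells were harvested with trypsin and plated; compound was pin-transferred 3 h later. Incubation was 48 h, then CellTiter-Glo luminescence was read. Controls were DMSO (negative) and a cytotoxic aminoketone (positive). Quadruplicates, three independent runs, normalized to controls, nonlinear regression.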

[2] = system: Brain; test: Fraction unbound in Wistar rat brain at 10 mg/kg, ip administered as single dose measured at 5 to 720 mins post dose by HPLC-MS/MS analysis; type: ADME, organism-based; details: in vivo
In short: (§2)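 Free fraction in rat plasma and brain tissue was measured in vitro by rapid equilibrium dialysis. Exposure came from male Wistar rats (250-350 g) given a single 10 mg/kg IP dose, as a 5 mg/ml suspension in 85% water, 14% propylene glycol and 1% Tween 80. Three rats per time point (5–720 min); brain analysed by HPLC-MS/MS after solid-phase extraction.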

[3] = Metabolic stability in human liver microsomes assessed as parent compound remaining at 10 uM after 60 mins by LC-MS analysis; type: ADME, microsome; details: read-out: Stability
In short: (§3)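 The 60 min samples of the microsomal incubation (10 μM compound, human or mouse liver microsomes at 0.5 mg/mL, NADPH regenerating system, 37 °C) were analysed by LC-MS. Detection used SIM mode with dual ESI/APCI ionization, calibrated to the retention times and masses of the parent and its O-demethylated metabolites. Peak intensities were measured.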

[4] = Tmax in Wistar rat plasma at 10 mg/kg, ip administered as single dose by HPLC-MS/MS analysis; type: ADME, organism-based
In short: (§4)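 Male Wistar rats (250–350 g) received a single i.p. dose of 10 mg/kg as a 5 mg/ml suspension in 85% water, 14% propylene glycol and 1% Tween 80. Three rats per time point were sacrificed at 5, 20, 60, 180 and 720 min for plasma and brain. Samples were cleaned up by solid-phase extraction and quantified by HPLC-MS/MS.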

[5] = system: Brain; test: Unbound AUC in Wistar rat brain at 10 mg/kg, ip administered as single dose measured at 5 to 720 mins post dose by HPLC-MS/MS analysis; type: ADME, organism-based; details: in vivo; in short: as §2
[6] = Cmax in Wistar rat brain at 10 mg/kg, ip administered as single dose measured at 5 to 720 mins post dose by HPLC-MS/MS analysis; type: ADME, organism-based; parameters: dose 10 mg/kg, route intraperitoneal
In short: (§5)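 Male Wistar rats (250-350 g) given a single 10 mg/kg i.p. dose of a 5 mg/ml suspension in 85% distilled water, 14% propylene glycol, 1% Tween 80. Three rats per time point (5, 20, 60, 180, 720 min). Blood and brain were collected after sacrifice. Drug was recovered by solid phase extraction and quantified by HPLC-MS/MS.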

[7] = Terminal elimination half-life in Wistar rat plasma at 10 mg/kg, ip administered as single dose by HPLC-MS/MS analysis; type: ADME, organism-based; details: read-out: beta t1/2 (converted); in short: as §4
[8] = Metabolic stability in mouse liver microsomes assessed as parent compound remaining at 10 uM after 60 mins by LC-MS analysis; type: ADME, microsome; details: read-out: Stability; in short: as §3
[9] = Terminal elimination half-life in Wistar rat brain at 10 mg/kg, ip administered as single dose by HPLC-MS/MS analysis; type: ADME, organism-based; details: read-out: beta t1/2 (converted); in short: as §4
[10] = target: Voltage-gated inwardly rectifying potassium channel KCNH2 (Homo sapiens, UniProt Q12809); test: Displacement of [3H]-dofetilide from human ERG expressed in HEK cell membranes at >10 uM after 60 to 90 mins by scintillation counting
[11] = AUC (0 to 12 hrs) in Wistar rat plasma at 10 mg/kg, ip administered as single dose by HPLC-MS/MS analysis; type: ADME, organism-based; parameters: time < 12 hr, dose 10 mg/kg, route intraperitoneal
[12] = system: Mus musculus; test: Neurotoxicity in Swiss Webster mouse assessed as induction of motor impairment at 40 mg/kg administered via oral gavage measured after 10 to 60 mins by rotarod method; type: toxicity, organism-based; details: in vivo
In short: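 Female mice were given a single oral gavage dose of 40 mg/kg, either in 50% PBS/40% propylene glycol/10% DMSO or, for poorly soluble compounds, in 2% polyethylene glycol plus 2.5% hydroxymethyl cellulose. Rotarod performance was tested 10, 30 and 60 min after dosing, with diazepam 5 mg/kg as positive control.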

[13] = Tmax in Wistar rat brain at 10 mg/kg, ip administered as single dose by HPLC-MS/MS analysis; type: ADME, organism-based; in short: as §4
[14] = Cmax in Wistar rat plasma at 10 mg/kg, ip administered as single dose measured at 5 to 720 mins post dose by HPLC-MS/MS analysis; type: ADME, organism-based; parameters: dose 10 mg/kg, route intraperitoneal; in short: as §5
[15] = Ratio of brain AUC (0 to t) to plasma AUC (0 to t), Kp of the compound in Wistar rat at 10 mg/kg, ip administered as single dose by HPLC-MS/MS analysis; type: ADME, organism-based
[16] = system: HepG2; test: Cytotoxicity against human HepG2 cells assessed as reduction in cell viability up to 400 uM after 48 hrs by CellTiter-Glo assay; type: cell-based; details: hepg2, 48 h; in short: as §1
[17] = system: Brain; test: AUC (0 to 12 hrs) in Wistar rat brain at 10 mg/kg, ip administered as single dose by HPLC-MS/MS analysis; type: ADME, organism-based; parameters: dose 10 mg/kg, time < 12 hr, route intraperitoneal; details: in vivo
[18] = Drug level in mouse liver microsomes treated with 7-Bromo-2-(4-methoxy-d3-phenyl)-2,5-dihydro-3H-pyrazolo[4,3-c]quinolin-3-one after 60 mins by LC-MS analysis; type: ADME; details: 1 h
[19] = Drug level in human liver microsomes treated with 7-Bromo-2-(4-methoxy-d3-phenyl)-2,5-dihydro-3H-pyrazolo[4,3-c]quinolin-3-one after 60 mins by LC-MS analysis; type: ADME; details: 1 h
[20] = system: Liver; test: Half life in human liver microsomes at 10 uM by LC-MS/MS analysis; type: ADME, microsome
In short: (§6)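 Compound at 10 μM final was preincubated 5 min at 37 °C with NADPH regenerating system in phosphate buffer, pH 7.4. Human or mouse liver microsomes (0.5 mg/mL protein) were added to start the reaction. Samples were taken at 0 (no microsomes) and 10–60 min and measured by LC-MS/MS against an internal standard. Half-life = 0.693/k, with k the slope of ln peak-area ratio versus time. Three experiments, each in duplicate.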

[21] = Solubility of the compound in 0.01M HCl at pH 2 after 2 hrs by LC-MS analysis; type: physicochemical; details: buffer, pH 2, 2 h
In short: (§7)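 10 mg compound dissolved in 2 mL DMAC; 10 μL of this added to 2 mL DI water (pH 7, sonicated) or 2 mL 0.01 M aq HCl (pH 2), held 2 h at 37 °C. Filtered through 0.45 micron filter, then quantified by LC-MS in SIM mode against calibration curves of standards in DMAC (n = 5); n=3.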

[22] = system: Liver; test: Half life in mouse liver microsomes at 10 uM by LC-MS/MS analysis; type: ADME, microsome; in short: as §6
[23] = Aqueous solubility of the compound in DI water at pH 7 after 2 hrs by LC-MS analysis; type: physicochemical; details: buffer, pH 7, 2 h; in short: as §7
[24] = target: Delta-type opioid receptor (Homo sapiens) (UniProt P41143); test: Displacement of [3H]-DADLE from human recombinant DOR expressed in HEK293 cells at 10 uM after 60 to 90 mins by scintillation counting; type: cell-based; details: tested as the 2H-labelled form
In short: (§8)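 Primary single-concentration radioligand displacement screen run by the NIMH Psychoactive Drug Screening Program across a 46-target panel that includes hERG. The read-out is percent inhibition of specific radioligand binding. Any compound displacing more than 50% of radioligand went on to secondary binding assays to determine Ki.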

[25] = species on record: Rattus norvegicus; test: Displacement of [3H]-flunitrazepam from rat brain GABA-A receptor benzodiazepine site […] at 10 uM after 60 to 90 mins by scintillation counting; details: tested as the 2H-labelled form
[26] = target: GABA-A receptor; alpha-2/beta-3/gamma-2 (Homo sapiens) (UniProt P18507+P28472+P47869); test: Positive allosteric modulation of GABA-A receptor alpha2beta3gamma2 (unknown origin) expressed in Xenopus laevis oocytes assessed as potentiation of EC3 GABA induced currents up to 100 uM at -60 mV holding potential by electrophysiological method relative to GABA; type: cell-based; details: tested as the 2H-labelled form
In short: (§9)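 Stage 5–6 defolliculated Xenopus oocytes were injected with 2.5 ng total mRNA per oocyte: α1, α2, α3 or α5 with β3 and γ2 at 1:1:5, and α4 or α6 with β3 and γ2 at 3:1:5. Oocytes were kept ≥36 h at 18 °C in NDE medium before recording. Compounds were co-applied with GABA titrated to EC3-5 for each oocyte. Curves were fitted with the Hill equation; mean ± SEM from ≥3 oocytes across two batches.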

[27] = target: GABA-A receptor; alpha-1/beta-3/gamma-2 (Homo sapiens) (UniProt P14867+P18507+P28472); test: Positive allosteric modulation of GABA-A receptor alpha1beta3gamma2 (unknown origin) expressed in Xenopus laevis oocytes assessed as potentiation of EC3 GABA induced currents up to 100 uM at -60 mV holding potential by electrophysiological method relative to GABA; type: cell-based; details: tested as the 2H-labelled form; in short: as §9
[28] = target: GABA A receptor alpha-4/beta-3/gamma-2 (Homo sapiens) (UniProt P18507+P28472+P48169); test: Positive allosteric modulation of GABA-A receptor alpha4beta3gamma2 (unknown origin) expressed in Xenopus laevis oocytes assessed as potentiation of EC3 GABA induced currents up to 100 uM at -60 mV holding potential by electrophysiological method relative to GABA; type: cell-based; details: tested as the 2H-labelled form; in short: as §9
[29] = target: GABA-A receptor; alpha-5/beta-3/gamma-2 (Homo sapiens) (UniProt P18507+P28472+P31644); test: Positive allosteric modulation of GABA-A receptor alpha5beta3gamma2 (unknown origin) expressed in Xenopus laevis oocytes assessed as potentiation of EC3 GABA induced currents up to 100 uM at -60 mV holding potential by electrophysiological method relative to GABA; type: cell-based; details: tested as the 2H-labelled form; in short: as §9
[30] = target: Muscarinic acetylcholine receptor M4 (Homo sapiens) (UniProt P08173); test: Displacement of [3H]-QNB from human recombinant M4 receptor expressed in HEK293 cells at 10 uM after 60 to 90 mins by scintillation counting; type: cell-based; in short: as §8
[31] = target: GABA-A receptor; alpha-3/beta-3/gamma-2 (Homo sapiens) (UniProt P18507+P28472+P34903); test: Positive allosteric modulation of GABA-A receptor alpha3beta3gamma2 (unknown origin) expressed in Xenopus laevis oocytes assessed as potentiation of EC3 GABA induced currents up to 100 uM at -60 mV holding potential by electrophysiological method relative to GABA; type: cell-based; details: tested as the 2H-labelled form; in short: as §9
[32] = target: GABA-A receptor; alpha-6/beta-3/gamma-2 (Homo sapiens) (UniProt P18507+P28472+Q16445); test: Positive allosteric modulation of GABA-A receptor alpha6beta3gamma2 (unknown origin) expressed in Xenopus laevis oocytes assessed as potentiation of EC3 GABA induced currents up to 10 uM at -60 mV holding potential by electrophysiological method; type: cell-based; details: tested as the 2H-labelled form; in short: as §9

Voltage-gated inwardly rectifying potassium channel KCNH2, sequence (Q12809 whole entry): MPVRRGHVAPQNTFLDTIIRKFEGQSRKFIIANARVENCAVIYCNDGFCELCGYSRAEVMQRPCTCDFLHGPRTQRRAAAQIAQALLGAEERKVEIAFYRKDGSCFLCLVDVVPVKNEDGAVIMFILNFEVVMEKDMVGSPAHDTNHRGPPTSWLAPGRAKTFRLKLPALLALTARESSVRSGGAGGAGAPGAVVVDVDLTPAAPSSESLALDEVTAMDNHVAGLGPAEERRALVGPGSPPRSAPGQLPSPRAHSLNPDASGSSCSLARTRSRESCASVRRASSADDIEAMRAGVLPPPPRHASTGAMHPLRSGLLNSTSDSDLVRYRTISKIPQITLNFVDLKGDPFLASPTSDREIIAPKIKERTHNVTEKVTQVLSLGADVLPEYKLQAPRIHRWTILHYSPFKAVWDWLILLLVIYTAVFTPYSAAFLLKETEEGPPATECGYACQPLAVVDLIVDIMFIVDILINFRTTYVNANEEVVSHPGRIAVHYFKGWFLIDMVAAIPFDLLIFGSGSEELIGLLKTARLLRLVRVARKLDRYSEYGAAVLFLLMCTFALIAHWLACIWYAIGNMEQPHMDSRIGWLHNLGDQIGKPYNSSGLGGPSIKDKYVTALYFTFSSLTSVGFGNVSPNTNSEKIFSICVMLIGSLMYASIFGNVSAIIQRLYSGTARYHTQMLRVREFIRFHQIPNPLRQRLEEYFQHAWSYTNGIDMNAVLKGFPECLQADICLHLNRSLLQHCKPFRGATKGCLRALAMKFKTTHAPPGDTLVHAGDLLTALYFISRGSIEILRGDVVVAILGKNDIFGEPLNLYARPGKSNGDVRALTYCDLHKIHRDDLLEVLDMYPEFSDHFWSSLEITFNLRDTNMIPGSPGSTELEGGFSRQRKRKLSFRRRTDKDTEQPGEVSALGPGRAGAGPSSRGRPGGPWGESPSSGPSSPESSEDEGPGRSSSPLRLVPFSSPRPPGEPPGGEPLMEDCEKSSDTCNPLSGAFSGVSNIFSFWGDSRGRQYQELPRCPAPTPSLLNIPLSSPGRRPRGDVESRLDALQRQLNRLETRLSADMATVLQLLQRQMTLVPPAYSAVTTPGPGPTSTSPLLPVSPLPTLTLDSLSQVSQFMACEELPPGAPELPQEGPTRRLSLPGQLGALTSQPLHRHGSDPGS
Muscarinic acetylcholine receptor M4 (Homo sapiens), sequence (P08173 whole entry): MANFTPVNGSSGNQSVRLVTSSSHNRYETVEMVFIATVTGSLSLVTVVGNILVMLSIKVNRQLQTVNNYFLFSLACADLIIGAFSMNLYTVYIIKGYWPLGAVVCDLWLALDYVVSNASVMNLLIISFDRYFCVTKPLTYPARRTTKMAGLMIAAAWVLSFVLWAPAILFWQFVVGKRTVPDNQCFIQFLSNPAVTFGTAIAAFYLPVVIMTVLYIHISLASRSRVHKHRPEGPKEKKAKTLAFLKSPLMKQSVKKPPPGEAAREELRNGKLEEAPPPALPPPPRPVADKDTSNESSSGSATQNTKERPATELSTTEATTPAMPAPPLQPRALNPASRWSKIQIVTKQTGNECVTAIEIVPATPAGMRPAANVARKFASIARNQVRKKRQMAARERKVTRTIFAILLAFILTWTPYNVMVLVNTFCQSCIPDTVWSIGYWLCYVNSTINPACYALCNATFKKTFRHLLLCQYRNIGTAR
Delta-type opioid receptor (Homo sapiens), sequence (P41143 whole entry): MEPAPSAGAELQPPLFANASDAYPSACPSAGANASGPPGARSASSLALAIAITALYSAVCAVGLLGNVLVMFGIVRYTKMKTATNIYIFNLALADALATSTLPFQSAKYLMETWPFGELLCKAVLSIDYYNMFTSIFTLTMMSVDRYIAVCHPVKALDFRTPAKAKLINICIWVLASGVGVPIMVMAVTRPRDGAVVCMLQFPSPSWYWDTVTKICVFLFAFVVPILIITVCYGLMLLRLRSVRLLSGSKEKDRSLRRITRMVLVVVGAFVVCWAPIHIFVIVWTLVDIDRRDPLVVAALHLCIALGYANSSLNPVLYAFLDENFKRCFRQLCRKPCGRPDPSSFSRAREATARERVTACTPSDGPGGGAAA

## [2H]C([2H])([2H])Oc1ccc(-n2nc3c4ccc(OC([2H])([2H])[2H])cc4[nH]cc-3c2=O)cc1
[1]
  Activity: Non-Toxic
[2]
  Fu: 0.105
[3]
  remaining at 1 h, 10 µM: 91.5%
[4]
  Tmax: 0.55 h
[5]
  fAUC: 288.78 ng·h/g
[6]
  Cmax: 534 ng/g
[7]
  half-life: 2.64 h
[8]
  remaining at 1 h, 10 µM: 93.1%
[9]
  half-life: 3.52 h
[10]
  inhibition (INH): Not Active
[11]
  AUC(0-t) at 12 h: 16700 ng·h/mL
[12]
  Activity: Non-Toxic
[13]
  Tmax: 0.78 h
[14]
  Cmax: 3410 ng/mL
[15]
  Kp: 0.17
[16]
  Activity: Non-Toxic
[17]
  AUC: 2747.67 ng·h/g

## O=c1c2c[nH]c3cc(Br)ccc3c-2nn1-c1ccc(O)cc1
[18]
  Drug metabolism: Metabolite_Detected
[19]
  Drug metabolism: Metabolite_Detected

## COc1ccc(-n2nc3c4cc(Cl)ccc4[nH]cc-3c2=O)cc1
[20]
  t1/2: 2.3 h
[3]
  remaining at 1 h, 10 µM: 72.5%
[21]
  solubility: 8.5 µM (≈ 2.77 µg/mL)
[8]
  remaining at 1 h, 10 µM: 69.2%
[22]
  t1/2: 1.9 h
[23]
  solubility: 6.4 µM (≈ 2.08 µg/mL)
[24]
  inhibition: Active
[12]
  Activity: Non-Toxic
[25]
  inhibition: Active

## COc1ccc2c3nn(-c4ccc(OC)nc4)c(=O)c-3c[nH]c2c1
[3]
  remaining at 1 h, 10 µM: 92.8%
[26]
  Activity: inactive
[27]
  Activity: inactive
[28]
  Activity: inactive
[21]
  solubility: 115.4 µM (≈ 37.2 µg/mL)
[8]
  remaining at 1 h, 10 µM: 74.8%
[10]
  inhibition (INH): Not Active
[23]
  solubility: 67.2 µM (≈ 21.7 µg/mL)
[12]
  Activity: Non-Toxic
[29]
  Activity: inactive
[30]
  inhibition: Active
[31]
  Activity: inactive
[32]
  Activity: Active
